Data reported in ChEMBL document CHEMBL4819149, “A facile reaction to access novel structural sulfonyl-hybridized imidazolyl ethanols as potential DNA-targeting antibacterial agents” (Bioorg Med Chem Lett, 2021).
Values after ≈ are worked out from the molar mass of the structure shown.

Key:
Assay type in all cases: functional
[1] = test system: Staphylococcus aureus; assay: Antibacterial activity against Staphylococcus aureus assessed as bacterial growth inhibition by broth microdilution method
Procedure, shortened: (§1)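 MIC values reported in µg/mL, determined by broth microdilution in microdilution plates.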

[2] = test system: Pseudomonas aeruginosa; assay: Antibacterial activity against Pseudomonas aeruginosa ATCC 27853 assessed as bacterial growth inhibition by broth microdilution method; procedure, shortened: as §1
[3] = test system: Enterococcus faecalis; assay: Antibacterial activity against Enterococcus faecalis assessed as bacterial growth inhibition by broth microdilution method; procedure, shortened: as §1
[4] = test system: Staphylococcus aureus; assay: Antibacterial activity against methicillin-resistant Staphylococcus aureus assessed as bacterial growth inhibition by broth microdilution method
Procedure, shortened: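 MIC read by micro broth dilution; values given in μg/mL.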

[5] = test system: Acinetobacter baumannii; assay: Antibacterial activity against Acinetobacter baumannii assessed as bacterial growth inhibition by broth microdilution method; procedure, shortened: as §1
[6] = test system: Staphylococcus aureus; assay: Antibacterial activity against Staphylococcus aureus ATCC 25923 assessed as bacterial growth inhibition by broth microdilution method; procedure, shortened: as §1
[7] = test system: Klebsiella pneumoniae; assay: Antibacterial activity against Klebsiella pneumonia assessed as bacterial growth inhibition by broth microdilution method; procedure, shortened: as §1
[8] = test system: Escherichia coli; assay: Antibacterial activity against Escherichia coli ATCC 25922 assessed as bacterial growth inhibition by broth microdilution method; procedure, shortened: as §1
[9] = test system: Escherichia coli; assay: Antibacterial activity against Escherichia coli assessed as bacterial growth inhibition by broth microdilution method; procedure, shortened: as §1
[10] = test system: Pseudomonas aeruginosa; assay: Antibacterial activity against Pseudomonas aeruginosa assessed as bacterial growth inhibition by broth microdilution method; procedure, shortened: as §1
[11] = test system: Staphylococcus aureus; assay: Antibacterial activity against Staphylococcus aureus ATCC 29213 assessed as bacterial growth inhibition by broth microdilution method; procedure, shortened: as §1

SMILES | MIC [1] [µg/mL] | MIC [2] [µg/mL] | MIC [3] [µg/mL] | MIC [4] [µg/mL] | MIC [5] [µg/mL] | MIC [6] [µg/mL] | MIC [7] [µg/mL] | MIC [8] [µg/mL] | MIC [9] [µg/mL] | MIC [10] [µg/mL] | MIC [11] [µg/mL]
Cc1nccn1C(CO)CS(=O)(=O)c1ccc(N)cc1 (stereo not given) | 128 (≈ 433 µM) | 64 (≈ 217 µM) | 8 (≈ 27.1 µM) | 16 (≈ 54.2 µM) | 16 (≈ 54.2 µM) | 64 (≈ 217 µM) | 128 (≈ 433 µM) | 32 (≈ 108 µM) | 128 (≈ 433 µM) | 128 (≈ 433 µM) | 64 (≈ 217 µM)
CCc1nc(I)cn1C(CO)CS(=O)(=O)c1ccc(NC(C)=O)cc1 (stereo not given) | 64 (≈ 134 µM) | 32 (≈ 67 µM) | 64 (≈ 134 µM) | 128 (≈ 268 µM) | 64 (≈ 134 µM) | 64 (≈ 134 µM) | 64 (≈ 134 µM) | 32 (≈ 67 µM) | 64 (≈ 134 µM) | 256 (≈ 536 µM) | 64 (≈ 134 µM)
CC(=O)Nc1ccc(S(=O)(=O)CC(CO)n2ccnc2C(C)C)cc1 (stereo not given) | 128 (≈ 350 µM) | 64 (≈ 175 µM) | 32 (≈ 87.6 µM) | 16 (≈ 43.8 µM) | 32 (≈ 87.6 µM) | 64 (≈ 175 µM) | 64 (≈ 175 µM) | 64 (≈ 175 µM) | 64 (≈ 175 µM) | 256 (≈ 700 µM) | 16 (≈ 43.8 µM)
CCc1nccn1C(CO)CS(=O)(=O)c1ccc(NC(C)=O)cc1 (stereo not given) | 64 (≈ 182 µM) | 64 (≈ 182 µM) | 32 (≈ 91.1 µM) | 32 (≈ 91.1 µM) | 16 (≈ 45.5 µM) | 64 (≈ 182 µM) | 128 (≈ 364 µM) | 32 (≈ 91.1 µM) | 64 (≈ 182 µM) | 256 (≈ 728 µM) | 16 (≈ 45.5 µM)
Cc1nc(I)cn1C(CO)CS(=O)(=O)c1ccc(N)cc1 (stereo not given) | 64 (≈ 152 µM) | 32 (≈ 76 µM) | 64 (≈ 152 µM) | 32 (≈ 76 µM) | 32 (≈ 76 µM) | 64 (≈ 152 µM) | 64 (≈ 152 µM) | 32 (≈ 76 µM) | 128 (≈ 304 µM) | 128 (≈ 304 µM) | 64 (≈ 152 µM)
CC(=O)Nc1ccc(S(=O)(=O)CC(CO)n2ccnc2)cc1 (stereo not given) | 64 (≈ 198 µM) | 64 (≈ 198 µM) | 32 (≈ 99 µM) | 32 (≈ 99 µM) | 64 (≈ 198 µM) | 64 (≈ 198 µM) | 128 (≈ 396 µM) | 64 (≈ 198 µM) | 64 (≈ 198 µM) | 128 (≈ 396 µM) | 32 (≈ 99 µM)
CC(C)c1nccn1C(CO)CS(=O)(=O)c1ccc(N)cc1 (stereo not given) | 128 (≈ 396 µM) | 64 (≈ 198 µM) | 8 (≈ 24.7 µM) | 16 (≈ 49.5 µM) | 32 (≈ 98.9 µM) | 32 (≈ 98.9 µM) | 64 (≈ 198 µM) | 64 (≈ 198 µM) | 128 (≈ 396 µM) | 256 (≈ 792 µM) | 64 (≈ 198 µM)
Nc1ccc(S(=O)(=O)CC(CO)n2cnc(Br)c2)cc1 (stereo not given) | 64 (≈ 178 µM) | 32 (≈ 88.8 µM) | 64 (≈ 178 µM) | 16 (≈ 44.4 µM) | 64 (≈ 178 µM) | 64 (≈ 178 µM) | 256 (≈ 711 µM) | 32 (≈ 88.8 µM) | 64 (≈ 178 µM) | 256 (≈ 711 µM) | 64 (≈ 178 µM)
CC(=O)Nc1ccc(S(=O)(=O)CC(CO)n2cnc(C)c2)cc1 (stereo not given) | 128 (≈ 379 µM) | 32 (≈ 94.8 µM) | 64 (≈ 190 µM) | 16 (≈ 47.4 µM) | 64 (≈ 190 µM) | 64 (≈ 190 µM) | 32 (≈ 94.8 µM) | 64 (≈ 190 µM) | 64 (≈ 190 µM) | 128 (≈ 379 µM) | 32 (≈ 94.8 µM)
CC(=O)Nc1ccc(S(=O)(=O)CC(CO)n2cc(I)nc2C)cc1 (stereo not given) | 64 (≈ 138 µM) | 32 (≈ 69.1 µM) | 256 (≈ 553 µM) | 64 (≈ 138 µM) | 64 (≈ 138 µM) | 64 (≈ 138 µM) | 256 (≈ 553 µM) | 32 (≈ 69.1 µM) | 64 (≈ 138 µM) | 256 (≈ 553 µM) | 64 (≈ 138 µM)
CCc1nc(C)cn1C(CO)CS(=O)(=O)c1ccc(N)cc1 (stereo not given) | 64 (≈ 198 µM) | 32 (≈ 98.9 µM) | 16 (≈ 49.5 µM) | 16 (≈ 49.5 µM) | 64 (≈ 198 µM) | 64 (≈ 198 µM) | 128 (≈ 396 µM) | 32 (≈ 98.9 µM) | 64 (≈ 198 µM) | 128 (≈ 396 µM) | 128 (≈ 396 µM)
CC(=O)Nc1ccc(S(=O)(=O)CC(CO)n2cnc(Br)c2)cc1 (stereo not given) | 64 (≈ 159 µM) | 32 (≈ 79.5 µM) | 8 (≈ 19.9 µM) | 8 (≈ 19.9 µM) | 64 (≈ 159 µM) | 64 (≈ 159 µM) | 256 (≈ 636 µM) | 32 (≈ 79.5 µM) | 64 (≈ 159 µM) | 256 (≈ 636 µM) | 32 (≈ 79.5 µM)
CCc1nccn1C(CO)CS(=O)(=O)c1ccc(N)cc1 (stereo not given) | 64 (≈ 207 µM) | 32 (≈ 103 µM) | 16 (≈ 51.7 µM) | 16 (≈ 51.7 µM) | 64 (≈ 207 µM) | 64 (≈ 207 µM) | 128 (≈ 414 µM) | 32 (≈ 103 µM) | 64 (≈ 207 µM) | 256 (≈ 827 µM) | 64 (≈ 207 µM)
CCc1nc(I)cn1C(CO)CS(=O)(=O)c1ccc(N)cc1 (stereo not given) | 64 (≈ 147 µM) | 32 (≈ 73.5 µM) | 64 (≈ 147 µM) | 16 (≈ 36.8 µM) | 64 (≈ 147 µM) | 64 (≈ 147 µM) | 256 (≈ 588 µM) | 32 (≈ 73.5 µM) | 64 (≈ 147 µM) | 256 (≈ 588 µM) | 64 (≈ 147 µM)
CCCc1nccn1C(CO)CS(=O)(=O)c1ccc(NC(C)=O)cc1 (stereo not given) | 32 (≈ 87.6 µM) | 32 (≈ 87.6 µM) | 16 (≈ 43.8 µM) | 32 (≈ 87.6 µM) | 32 (≈ 87.6 µM) | 64 (≈ 175 µM) | 128 (≈ 350 µM) | 64 (≈ 175 µM) | 64 (≈ 175 µM) | 256 (≈ 700 µM) | 32 (≈ 87.6 µM)
CCCc1nccn1C(CO)CS(=O)(=O)c1ccc(N)cc1 (stereo not given) | 128 (≈ 396 µM) | 32 (≈ 98.9 µM) | 32 (≈ 98.9 µM) | 8 (≈ 24.7 µM) | 32 (≈ 98.9 µM) | 64 (≈ 198 µM) | 128 (≈ 396 µM) | 64 (≈ 198 µM) | 64 (≈ 198 µM) | 256 (≈ 792 µM) | 128 (≈ 396 µM)
Nc1ccc(S(=O)(=O)CC(CO)n2ccnc2)cc1 (stereo not given) | 32 (≈ 114 µM) | 64 (≈ 227 µM) | 32 (≈ 114 µM) | 16 (≈ 56.9 µM) | 128 (≈ 455 µM) | 64 (≈ 227 µM) | 128 (≈ 455 µM) | 64 (≈ 227 µM) | 128 (≈ 455 µM) | 256 (≈ 910 µM) | 64 (≈ 227 µM)
Cc1cn(C(CO)CS(=O)(=O)c2ccc(N)cc2)cn1 (stereo not given) | 64 (≈ 217 µM) | 32 (≈ 108 µM) | 16 (≈ 54.2 µM) | 8 (≈ 27.1 µM) | 16 (≈ 54.2 µM) | 32 (≈ 108 µM) | 32 (≈ 108 µM) | 64 (≈ 217 µM) | 64 (≈ 217 µM) | 128 (≈ 433 µM) | 64 (≈ 217 µM)
CC(=O)Nc1ccc(S(=O)(=O)CC(CO)n2cnc(I)c2)cc1 (stereo not given) | 64 (≈ 142 µM) | 32 (≈ 71.2 µM) | 64 (≈ 142 µM) | 32 (≈ 71.2 µM) | 32 (≈ 71.2 µM) | 64 (≈ 142 µM) | 64 (≈ 142 µM) | 32 (≈ 71.2 µM) | 128 (≈ 285 µM) | 32 (≈ 71.2 µM) | 64 (≈ 142 µM)
CC(=O)Nc1ccc(S(=O)(=O)CC(CO)n2ccnc2C)cc1 (stereo not given) | 64 (≈ 190 µM) | 64 (≈ 190 µM) | 64 (≈ 190 µM) | 8 (≈ 23.7 µM) | 16 (≈ 47.4 µM) | 64 (≈ 190 µM) | 128 (≈ 379 µM) | 32 (≈ 94.8 µM) | 64 (≈ 190 µM) | 128 (≈ 379 µM) | 32 (≈ 94.8 µM)
